According to article PMC7439261 (ACS Omega, 2020):
pIC50: −log10 of the molar value. Values after ≈ are worked out from the molar mass of the structure shown.

Columns and labels:
[1] = tested on: test strains of H. pylori; assay: Broth dilution bioassay MIC/MBC, text summary over test strains; assay type: cell-based; conditions: Helicobacter pylori
[2] = tested on: H. pylori OX.67; assay: Broth dilution bioassay MIC/MBC, OX.67; assay type: cell-based, Helicobacter pylori; conditions: for MIC: H. pylori OX.67, broth dilution, 48 h; for MBC: OX.67, 72 h
[3] = tested on: H. pylori OX.63; assay: Broth dilution bioassay MIC/MBC, OX.63; assay type: cell-based, Helicobacter pylori; conditions: for MIC: H. pylori OX.63, broth dilution, 48 h; for MBC: OX.63, 72 h
[4] = tested on: H. pylori OX.83; assay: Broth dilution bioassay MIC/MBC, OX.83; assay type: cell-based, Helicobacter pylori; conditions: for MIC: H. pylori OX.83, broth dilution, 48 h; for MBC: OX.83, 72 h
[5] = tested on: H. pylori ATCC 43504; assay: Broth dilution bioassay MIC/MBC, ATCC 43504; assay type: cell-based; conditions: Helicobacter pylori; for MIC: ATCC43504, 48 h; for MBC: ATCC43504, 72 h
[6] = tested on: H. pylori OX.64; assay: Broth dilution bioassay MIC/MBC, OX.64; assay type: cell-based, Helicobacter pylori; conditions: for MIC: H. pylori OX.64, broth dilution, 48 h; for MBC: OX.64, 72 h
[7] = tested on: H. pylori OX.22; assay: Broth dilution bioassay MIC/MBC, OX.22; assay type: cell-based; conditions: Helicobacter pylori; for MIC: OX.22, 48 h; for MBC: OX.22, 72 h
[8] = tested on: H. pylori ATCC 51932; assay: Broth dilution bioassay MIC/MBC, ATCC 51932; assay type: cell-based; conditions: Helicobacter pylori; for MIC: ATCC51932, 48 h; for MBC: ATCC51932, 72 h
[9] = Sulforhodamine cytotoxicity assay, fibroblast; assay type: cell-based; conditions: human, fibroblast cells derived from human foreskins
In short: (§1)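 Cells were grown in EMEM with 10% FBS, 2 mM L-glutamine, 20 mM HEPES and antibiotics at 37 °C, 5% CO2. Passages were 4–20 for HeLa, MCF7 and Jurkat, and 2–5 for fibroblasts. Seeding per well for 24 h: HeLa 5×10^3, MCF7 and fibroblast 10^4, Jurkat 5×10^4. Test compound (0–200 mg/L, in DMSO) was added for 48 h. Cells were fixed with cold TCA, stained with 0.2% SRB, solubilised in 10 mM Tris and read at 492 nm. Camptothecin was the positive control. Triplicates, three independent experiments.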

[10] = Sulforhodamine cytotoxicity assay, text summary over four cell lines; assay type: cell-based; conditions: human
In short: as §1

[11] = Sulforhodamine cytotoxicity assay, MCF7; assay type: cell-based; conditions: human, MCF7 cells
In short: as §1

[12] = Sulforhodamine cytotoxicity assay, HeLa; assay type: cell-based; conditions: human, HeLa cells
In short: as §1

[13] = Sulforhodamine cytotoxicity assay, Jurkat; assay type: cell-based; conditions: human, Jurkat cells
In short: as §1

[14] = target: H. pylori ATCC 43504 urease (Helicobacter pylori, UniProt P69996); assay: Urease inhibition, salicylate-hypochlorite method; assay type: biochemical
Sequence of H. pylori ATCC 43504 urease (P69996 whole entry): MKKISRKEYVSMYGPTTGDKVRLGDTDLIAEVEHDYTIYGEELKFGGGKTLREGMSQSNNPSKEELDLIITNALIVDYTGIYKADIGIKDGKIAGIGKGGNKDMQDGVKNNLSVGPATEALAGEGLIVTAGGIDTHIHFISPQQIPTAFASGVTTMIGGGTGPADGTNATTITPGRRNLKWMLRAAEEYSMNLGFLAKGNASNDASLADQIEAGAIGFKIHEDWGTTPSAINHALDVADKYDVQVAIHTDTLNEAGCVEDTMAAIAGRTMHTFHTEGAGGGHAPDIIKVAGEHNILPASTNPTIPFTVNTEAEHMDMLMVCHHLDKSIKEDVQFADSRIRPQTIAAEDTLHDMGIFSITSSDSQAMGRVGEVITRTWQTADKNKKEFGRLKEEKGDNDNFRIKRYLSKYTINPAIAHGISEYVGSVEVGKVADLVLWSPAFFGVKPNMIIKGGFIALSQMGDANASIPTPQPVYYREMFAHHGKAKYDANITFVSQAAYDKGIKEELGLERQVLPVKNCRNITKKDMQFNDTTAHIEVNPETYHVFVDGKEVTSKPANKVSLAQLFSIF
Sequence of H. pylori ATCC 43504 urease (P14916 whole entry partner): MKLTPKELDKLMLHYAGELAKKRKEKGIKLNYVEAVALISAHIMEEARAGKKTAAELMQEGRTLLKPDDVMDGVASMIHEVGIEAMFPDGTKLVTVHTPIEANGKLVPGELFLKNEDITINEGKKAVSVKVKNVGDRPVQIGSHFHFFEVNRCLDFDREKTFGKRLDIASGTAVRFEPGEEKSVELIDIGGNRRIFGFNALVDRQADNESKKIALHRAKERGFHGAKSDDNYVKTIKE
In short: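 Crude H. pylori ATCC 43504 urease, 0.25 μg (0.04 U), in EDTA–sodium phosphate buffer pH 7.3, was preincubated with test compound at 37 °C for 90 min at 50 rpm. Urea solution (10 mM, as added) was then incubated for 30 min. Ammonia was measured by the salicylate–nitroprusside/alkaline hypochlorite method at 625 nm. Thiourea was the reference inhibitor. IC50 is molar. Triplicates, three independent experiments.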

[15] = Helicobacter pylori, OX.67, 48 h
[16] = Helicobacter pylori, OX.63, 48 h
[17] = Helicobacter pylori, OX.83, 48 h
[18] = Helicobacter pylori, OX.64, 48 h

Row | Structure (SMILES) | MIC [1] [µg/mL] | MIC [2, 15] [µg/mL] | MBC ([2]; Helicobacter pylori) [µg/mL] | MIC [3] [µg/mL] | MIC [3, 16] [µg/mL] | MBC ([3]; Helicobacter pylori) [µg/mL] | MIC [4, 17] [µg/mL] | MBC ([4]; Helicobacter pylori) [µg/mL] | MIC [5] [µg/mL] | MBC [5] [µg/mL] | MIC [6] [µg/mL] | MIC [6, 18] [µg/mL] | MBC ([6]; Helicobacter pylori) [µg/mL] | MIC [7] [µg/mL] | MBC [7] [µg/mL] | MIC [8] [µg/mL] | MBC [8] [µg/mL] | other results
1 | CC[C@H]1OC(=O)[C@H](C)[C@@H](O[C@H]2C[C@@](C)(OC)[C@@H](O)[C@H](C)O2)[C@H](C)[C@@H](O[C@@H]2O[C@H](C)C[C@H](N(C)C)[C@H]2O)[C@](C)(O)C[C@@H](C)CN(C)[C@H](C)[C@@H](O)[C@]1(C)O [azithromycin] | 16 to 32 (≈ 21.4 to 42.7 µM) | 64 (≈ 85.4 µM) | 128 (≈ 171 µM) | 32 (≈ 42.7 µM) | 32 to 64 (≈ 42.7 to 85.4 µM) | 128 (≈ 171 µM) | 64 (≈ 85.4 µM) | 128 (≈ 171 µM) | 0.5 (≈ 0.668 µM) | 1 (≈ 1.34 µM) | 16 (≈ 21.4 µM) | 16 to 32 (≈ 21.4 to 42.7 µM) | 128 (≈ 171 µM) | 0.5 (≈ 0.668 µM) | 1 (≈ 1.34 µM) | 0.5 (≈ 0.668 µM) | 1 (≈ 1.34 µM) | MIC [2]: 32 µg/mL (≈ 42.7 µM); MIC [4]: 32 µg/mL (≈ 42.7 µM)
2 | CC[C@@]1(O)C(=O)OCc2c1cc1n(c2=O)Cc2cc3ccccc3nc2-1 [camptothecin, reference compound] | – | – | – | – | – | – | – | – | – | – | – | – | – | – | – | – | – | CC50 at 48 h [9]: 1.57 µg/mL (≈ 4.51 µM); CC50 at 48 h [10]: 0.005 to 1.57 µg/mL (≈ 0.0144 to 4.51 µM); CC50 at 48 h [11]: 0.005 µg/mL (≈ 0.0144 µM); CC50 at 48 h [12]: 0.89 µg/mL (≈ 2.55 µM); CC50 at 48 h [13]: 0.005 µg/mL (≈ 0.0144 µM)
3 | CC[C@H]1OC(=O)[C@H](C)[C@@H](O[C@H]2C[C@@](C)(OC)[C@@H](O)[C@H](C)O2)[C@H](C)[C@@H](O[C@@H]2O[C@H](C)C[C@H](N(C)C)[C@H]2O)[C@](C)(O)C[C@@H](C)C(=O)[C@H](C)[C@@H](O)[C@]1(C)O [erythromycin] | – | 64 (≈ 87.2 µM) | 128 (≈ 174 µM) | – | – | 128 (≈ 174 µM) | 64 (≈ 87.2 µM) | 128 (≈ 174 µM) | 0.063 (≈ 0.0858 µM) | 0.125 (≈ 0.17 µM) | – | 16 to 32 (≈ 21.8 to 43.6 µM) | 128 (≈ 174 µM) | – | 128 (≈ 174 µM) | 0.063 (≈ 0.0858 µM) | 0.125 (≈ 0.17 µM) | –
4 | C[C@H]1COc2c(N3CCN(C)CC3)c(F)cc3c(=O)c(C(=O)O)cn1c23 [levofloxacin] | 32 (≈ 88.6 µM) | 0.063 (≈ 0.174 µM) | 0.25 (≈ 0.692 µM) | – | 0.063 (≈ 0.174 µM) | 0.5 (≈ 1.38 µM) | 0.75 (≈ 2.08 µM) | 1.25 (≈ 3.46 µM) | 0.125 (≈ 0.346 µM) | 0.25 (≈ 0.692 µM) | 32 (≈ 88.6 µM) | 16 to 32 (≈ 44.3 to 88.6 µM) | 128 (≈ 354 µM) | 0.063 (≈ 0.174 µM) | 0.5 (≈ 1.38 µM) | 0.125 (≈ 0.346 µM) | 0.25 (≈ 0.692 µM) | –
5 | Cc1ncc([N+](=O)[O-])n1CCO [metronidazole] | – | 2 (≈ 11.7 µM) | 4 (≈ 23.4 µM) | 64 (≈ 374 µM) | 32 to 64 (≈ 187 to 374 µM) | 256 (≈ 1500 µM) | 1 (≈ 5.84 µM) | 2 (≈ 11.7 µM) | 32 (≈ 187 µM) | 192 (≈ 1120 µM) | 32 (≈ 187 µM) | 16 to 32 (≈ 93.5 to 187 µM) | 256 (≈ 1500 µM) | 32 (≈ 187 µM) | 256 (≈ 1500 µM) | 2 (≈ 11.7 µM) | 4 (≈ 23.4 µM) | MIC ([1]; 48 h): 24 to 64 µg/mL (≈ 140 to 374 µM)
6 | NC(N)=S [thiourea, reference compound] | – | – | – | – | – | – | – | – | – | – | – | – | – | – | – | – | – | pIC50 ([14]; read-out: IC50 (95% CL), urease crude, preincubation 90 min, pH 7.3): 3.24; slope ± SE ([14]; slope of dose-response curve of percentage of urease inhibition): 1.79 ± 0.093
